# Screening data deposited in PubChem BioAssay by several laboratories.
# A selection: hits, their analogues and other compounds. The true share with any hit is near 3.1%.
# Beta cell apopt: inhibitors of cytokine-induced beta cell apoptosis, primary screen, luminescence; INS-1E cytokine-induced death, ATP luminescence, 48 h; percent of positive-control rescue, neutral wells zero; protection from apoptosis, % (no concentration beside the values); hit rate 0.8% among 300,000; AID 435005, 2010;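 active means Every replicate reaches about 75%, or at least half do and their mean reaches it too, limit read from the data; inconclusive means At least half of replicates reach the limit but their mean does not; inactive means Under half of replicates reach the limit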;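 further: 0% = cytokine-treated negative control wells and 100% = positive control rescue; higher means more ATP so stronger rescue from cytokine killing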
# H9c2 TAG inh: inhibitors of triacylglycerol accumulation, primary screen, cell-based, uHTS, fluorescence, H9c2 | H9c2 cells, Nile Red lipid (TAG) fluorescence; cells loaded with 200 µM oleic acid | inhibition, % at 12.5 µM | hit rate 0.66% among 230,000 | AID 651582, 2012;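 active means pattern-corrected inhibition of lipid staining of at least 50% with the nuclear-stain viability signal not falling by more than 50%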;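 further: 0% = DMSO wells and 100% = triacsin C control wells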
# CSC inhib: cancer stem cell viability inhibitors, primary screen, luminescence; hit rate 1.1% among 300,000; AID 2717, 2010; inhibition, % at 7.5 µM; cancer stem cell-like cells viability; in the data active means inhibition above about 75%; inconclusive means no clear call, values can overlap the other calls; tested in HMLE shEcad cells
# T cruzi repl: inhibitors of intracellular T. cruzi growth, primary screen, luminescence, NIH3T3 host cells | T. cruzi beta-gal in NIH3T3, 90 h | inhibition, % (test concentration not listed) | hit rate 1.4% among 300,000 | AID 1885, 2009;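 active means mean inhibition across valid replicates above about 55%, limit read from the data; inconclusive means mean below that limit but half or more replicates reach it; inactive means mean below it, under half of replicates reach it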;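 further: signal also drops with host cell toxicity which is not excluded here; 0% = plate median of DMSO wells and 100% = zero luminescence signal; higher percent means less beta-gal luminescence so fewer parasites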
#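 System: NIH/3T3 fibroblasts plus reporter T. cruzi. Medium: DMEM plus 2% FBS. Probe or stimulus: 5000 reporter trypomastigotes per well. Compound: single 50 nL compound addition per well in DMSO. Incubation: co-culture of at least 90 h after 3 h attachment. Detection: GalScreen β-gal luminescence, detergent lysis, 60 min. Evaluation: parasite load inhibition, %.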
# Bfl-1 A1 inh: caspase 3/7 activation in MEF A1-2A-BIM cells, primary screen, A1 inhibitor project, cell-based, luminescence, HTS. caspase activation, % (concentration not given with the values). Caspase-Glo 3/7 luminescence, 3 h; percent of clofoctol response, vehicle zero. AID 2462, 2010. hit rate 0.066% among 330,000;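 active means over half of replicate activation scores above 10%, or exactly half above 10 with the replicate mean above 10; inconclusive means replicate mean below 10 yet half the replicates above 10; inactive means over half of replicates below 10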
# Calb FLC: C. albicans growth inhibition with fluconazole, primary screen, CaCi-2 strain, Alamar Blue fluorescence; hit rate 0.57% among 300,000; C. albicans CaCi-2 (fluconazole-resistant clinical isolate) + fluconazole, 48 h; growth inhibition, % (test concentration not listed);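 active means growth inhibition above about 58% in most replicates, limit read from the data, passing the limit was not always enough; inconclusive means exactly half the replicates above a set limit; inactive means most replicates below a set limit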;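 further: all wells also contain fluconazole at 8 µg/ml as a sub-toxic cotreatment; 0% = median of DMSO wells and 100% = median of geldanamycin control wells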
# * marks the source's active call; other numbers are inactive results; ? = inconclusive; . = no result given; ! = a repeat was not active.
SMILES,Beta cell apopt,H9c2 TAG inh,CSC inhib,T cruzi repl,Bfl-1 A1 inh,Calb FLC
CC(=O)NC(=O)c1ccc(-c2ccc(Cl)cc2)o1,-1,.,7,-4,-4,11
O=C(N/N=C/C(Cl)=C/c1ccccc1)c1ccc2c(c1)OCO2,17,-9,74,.,-1,.
CCOC(=O)c1cc2sccc2n1CC(=O)N1CCCC1,-3,.,-2,-17,-1,106*
CCC(C)NCCOCCOc1cc(C)c(Cl)c(C)c1 (stereo unspecified),2,17,50,?,-1,0
c1ccc(-c2nc(NCc3ccco3)c3ccccc3n2)nc1,101*,-49,-6,49,-1,-21
Cc1cccc(C(=O)OC(C)C(=O)NCC2CCCCC2)c1O (stereo unspecified),.,-2,.,.,.,.
COc1ccc(C(=O)/C(C#N)=N/Nc2ccc([N+](=O)[O-])cc2)cc1,107*,36,18,-11,2,-8
Cc1ccc(CNC(=O)CCC2CCCN(Cc3cccc4cccnc34)C2)o1 (stereo unspecified),-1,0,4,46,0,-12
C/C(=N\N1CCN(C2c3ccccc3-c3ccccc32)CC1)c1cccnc1,-3,19,-10,6,0,4
Cc1ccc(C)c(S(=O)(=O)N2CCN(C(=O)CCCc3c[nH]c4ccccc34)CC2)c1,3,-16,29,64*,-1,3
CC(=O)Nc1ccc(NC(=O)C(C)OC(=O)[C@@H]2CCCN2C(=O)c2cccs2)cc1 (stereo partly specified),1,-15,20,.,0,.
Cc1cn([C@@H](CCCCNC(=O)OC(C)(C)C)C(=O)NCCCCCCCCCCC(=O)N2CCN(C(=O)OC(C)(C)C)CC2)nn1,72,-39,12,.,0,.
CC1(C)CC(=O)C=C(Nc2ccc([N+](=O)[O-])cc2)C1,-5,.,-11,-6,0,78*
Cc1ccccc1C(=O)N1CCN(c2ccc(NC(=O)c3cccnc3)cc2)CC1,75*,-11,-3,-6,1,-20
CCC(CC)NC(=O)COn1nnc2ccc(S(=O)(=O)N3CCOCC3)cc21,-3,-27,0,-6,1,6
CN(C)S(=O)(=O)Oc1cccc(C(=O)Nc2ccc(Cl)c(Cl)c2)c1,-12,-5,?,21,-3,92*
Cn1c(C(=O)NCc2cccnc2)cc2sc(Cl)cc21,0,.,-8,61*,0,-6
N#CC1(NC(=O)COC(=O)c2cc(O)c3ccccc3c2O)CCCCC1,-2,10,89*,4,-1,36
O=C(COC(=O)c1ccc(Br)cc1)NCc1ccccc1,-4,.,-7,-1,1,-1
Cc1ccc2c(CC(=O)N(C)c3c(N)n(Cc4ccccc4)c(=O)[nH]c3=O)coc2c1,-3,3,-6,2,0,0
COc1ccc(Cl)cc1S(=O)(=O)N1CCN(C(=O)c2n[nH]c(=O)c3ccccc23)CC1,-6,-10,-2,.,0,.
CN(c1ccccc1)c1nc(-n2ccnc2)nc(-n2ccnc2)n1,-2,7,1,26,0,-15
COCCN(C(=O)c1snc(C(N)=O)c1N)C(C(=O)NC1CCCCC1)c1ccc(N(C)C)cc1 (stereo unspecified),-5,.,-11,6,1,12
CN(C)c1ccc(C(=O)Nc2nc3c(s2)CCCC3)cc1,7,11,3,48,-6,14
CC(=O)N1c2ccc(S(=O)(=O)N3CCCCC3)cc2CC1C(=O)Nc1ccc(C)cc1 (stereo unspecified),.,.,2,3,1,-1
SMILES,Beta cell apopt,H9c2 TAG inh,CSC inhib,T cruzi repl,Bfl-1 A1 inh,Calb FLC
O=C(NNC(=O)c1ccccn1)c1cccc([N+](=O)[O-])c1,35,-4,12,1,1,1
O=C(Cn1cnc([N+](=O)[O-])c1)Nc1cc(Oc2ccc(Cl)cc2Cl)cc([N+](=O)[O-])c1,17,.,72,57*,1,0
O=C(Cn1nc(C(=O)O)c2ccccc2c1=O)Nc1cc(S(=O)(=O)N2CCCCC2)ccc1Cl,-3,1,-16,.,0,.
COc1cccc(CN(Cc2ccco2)C(c2ccc(F)cc2)c2nnnn2C(C)(C)C)c1 (stereo unspecified),15,-19,65,34,0,-4
COc1cccc(/C=N/Nc2cc(N3CCOCC3)ncn2)c1O,88*,71*,66,-9,-1,98*
O=C1c2ccccc2C2=Nc3ccccc3SC(c3cccc(F)c3)C12 (stereo unspecified),12,.,6,56*,0,-2
COc1ccc(-c2csc3ncnc(N4CCN(S(=O)(=O)c5ccc(C)c(C)c5)CC4)c23)cc1,12,-15,-4,55*,0,3
O=C(CN1CCN(c2ccc(Cl)cc2)CC1)Nc1cccc(F)c1,-1,.,-1,6,0,17
COc1ccccc1CNc1ccc(N2CCCCC2)cc1,7,.,-3,65*,-1,-22
Cc1cccc(NC(=O)NNC(=O)c2cc3ccccc3cc2O)c1C,-2,-24,-6,-31,0,65*
CCCC1(c2ccccc2)NC(=O)N(CC(=O)NCc2ccc(C)cc2)C1=O (stereo unspecified),0,.,2,-8,2,-2
C[C@H]1CN([C@@H](C)CO)C(=O)c2cccc(NS(=O)(=O)c3ccc(F)cc3)c2O[C@H]1CN(C)S(=O)(=O)c1cn(C)cn1,-3,-17,.,.,0,.
Cc1cc(C)nc(N(C#N)CCOc2ccc(Cl)cc2)n1,3,.,-9,-2,0,6
Cc1sc2ncnc(NCc3cccs3)c2c1C,101*,-71,-11,-4,-1,39
COc1cc(CNCc2c[nH]c3ccccc23)cc(OC)c1,20,2,.,78*,0,3
O=C(Cn1ncc(Cl)c(Cl)c1=O)c1ccc(Cl)cc1,-35,-10,49,75*,1,-3
Cc1ccc(NC(=O)CSCC(=O)Nc2cccc(S(=O)(=O)N3CCCCCC3)c2)cc1,-7,2,-2,.,0,.
O=C(Nc1ncc(Cc2ccccc2Cl)s1)c1ccc(-c2cccc([N+](=O)[O-])c2)o1,12,.,45,60*,0,3
c1cnc(SCCOc2ccc3c(c2)CCC3)nc1,-10,2,9,-7,-1,101*
CCOC(=O)c1c(NC(=O)COc2ccccc2OCC)sc2c1CC(C)(C)NC2(C)C,11,36,2,44,1,-7
C[C@H](CO)N1C[C@H](C)[C@@H](CN(C)C(=O)NC2CCCCC2)Oc2c(NC(=O)Nc3ccccc3)cccc2C1=O,-6,-1,14,.,1,.
Cc1ccccc1C(=O)N1CCN(c2ccc(NC(=O)c3ccc4c(c3)OCO4)cc2)CC1,4,2,77*,12,1,-4
c1ccc(CN2CCN(Cc3c[nH]c4ccccc34)CC2)cc1,87*,.,-19,60*,0,-20
Cc1ccc(C)c(-c2csc(NC(=O)c3cnccn3)n2)c1,3,8,14,93*,0,25
